TRPC6 act = mouse TRPC6 channel activators, primary screen, cell-based, HEK293, membrane potential dye; Short transient receptor potential channel 6 (Mus musculus), Q61143; HEK293-TRPC6 membrane potential dye fluorescence; active compounds read high; actives 0.13% (n = 310,000); B-score at 10 µM;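 active means B-score of the integrated fluorescence ratio above library mean plus 3 SD, and starting fluorescence ratio within library mean plus 5 SD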;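 further: higher score means more depolarization so channel activation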
TRPC4 act = activators of mouse TRPC4 channel, primary screen, Fluo4 calcium, HEK293 TRPC4beta/mu-opioid cells; B-score at 10 µM; actives 0.49% (n = 310,000); Fluo4 calcium fluorescence; active compounds read high;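 active means B-score above 5 SD of library B-scores, and initial fluorescence ratio not above library mean plus 5 SD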;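 further: positive B-score marks a calcium rise read as TRPC4 activation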
Target sequence (Q9QUQ5 whole entry, looked up): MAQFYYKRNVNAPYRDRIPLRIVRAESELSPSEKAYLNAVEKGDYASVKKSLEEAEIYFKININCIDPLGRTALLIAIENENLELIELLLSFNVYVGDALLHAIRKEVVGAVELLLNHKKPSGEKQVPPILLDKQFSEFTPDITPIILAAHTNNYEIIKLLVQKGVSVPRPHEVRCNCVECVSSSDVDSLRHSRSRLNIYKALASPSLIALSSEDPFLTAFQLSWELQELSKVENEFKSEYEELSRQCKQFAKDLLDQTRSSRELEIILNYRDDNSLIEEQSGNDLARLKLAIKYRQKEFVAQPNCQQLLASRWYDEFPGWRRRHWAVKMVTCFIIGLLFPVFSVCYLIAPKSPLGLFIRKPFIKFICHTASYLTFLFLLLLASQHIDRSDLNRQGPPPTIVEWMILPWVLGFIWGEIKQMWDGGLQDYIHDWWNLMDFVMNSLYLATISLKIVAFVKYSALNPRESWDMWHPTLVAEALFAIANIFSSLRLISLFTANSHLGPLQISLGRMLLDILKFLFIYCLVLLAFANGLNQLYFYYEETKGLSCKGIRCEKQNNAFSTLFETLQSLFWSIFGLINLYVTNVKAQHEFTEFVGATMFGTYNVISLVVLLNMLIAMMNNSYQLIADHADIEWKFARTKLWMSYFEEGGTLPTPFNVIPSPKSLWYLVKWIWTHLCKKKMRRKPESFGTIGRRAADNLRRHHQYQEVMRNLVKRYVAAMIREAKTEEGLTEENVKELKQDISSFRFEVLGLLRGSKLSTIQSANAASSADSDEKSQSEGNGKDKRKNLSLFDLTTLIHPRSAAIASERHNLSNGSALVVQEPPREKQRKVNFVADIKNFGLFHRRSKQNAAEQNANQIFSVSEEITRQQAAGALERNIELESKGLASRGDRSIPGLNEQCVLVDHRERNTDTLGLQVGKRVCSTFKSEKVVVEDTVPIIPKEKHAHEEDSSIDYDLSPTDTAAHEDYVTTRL
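system = HEK293 cells stably co-expressing mouse TRPC4beta and mu-opioid receptor | schedule = Fluo4 dye loading 45 min at room temperature, 110 s recording | measure = B-scored integrated calcium fluorescence ratio | signal = Fluo4 calcium-sensitive dye fluorescence, kinetic, 1 Hz baseline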
TRPC6 inh = mouse TRPC6 channel inhibitors, primary screen, cell-based, HEK293, membrane potential dye | Short transient receptor potential channel 6 (Mus musculus), Q61143 | ACh-evoked depolarization; active compounds read low | B-score at 10 µM | actives 1.1% (n = 310,000) | AID 2553, 2010;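 active means B-score under library mean minus 3 SD, initial fluorescence not abnormally high, positive integrated signal ratio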;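 further: B-score derived from integrated fluorescence ratio over the kinetic read; more negative B-score means stronger inhibition of depolarization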
TRPC4 inh = inhibitors of mouse TRPC4 channel, primary screen, Fluo4 calcium, HEK293 TRPC4beta/mu-opioid cells. AID 2247, 2010. B-score at 10 µM. DAMGO-evoked Fluo4 calcium flux; active compounds read low. actives 0.39% (n = 300,000). Short transient receptor potential channel 4 (Mus musculus), Q9QUQ5;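 active means B-score over 3 SD under the library average, no early fluorescence shift, positive overall ratio signal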
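Signal: kinetic Fluo4 fluorescence imaging of calcium influx. Material: stable TRPC4beta/mu-opioid receptor HEK293 cells. Probe or stimulus: DAMGO in two steps, submaximal then maximal.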
TRPC4 PAM = positive allosteric modulators of TRPC4, primary screen, cell-based, mouse TRPC4beta, HEK293 mu-opioid, Fluo-4 calcium; Short transient receptor potential channel 4 (Mus musculus), Q9QUQ5; DAMGO EC20, Fluo-4 Ca2+ flux; active compounds read high; B-score at 10 µM; actives 0.42% (n = 310,000);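 active means B-score of calcium response area above 5 SD of library B-scores, with initial fluorescence ratio within 5 SD of library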
Hits are given with their value; i = inactive. A selection: hits, their analogues and other compounds. The true share with any hit is near 2.3%.

SMILES	TRPC6 act	TRPC4 act	TRPC6 inh	TRPC4 inh	TRPC4 PAM
O=C(/C=C/c1ccc(F)cc1)NC(=S)N1CCN(Cc2ccccc2)CC1	i	i	i	i	i
O=C(Nc1ccccc1)C1CCOC1=O (centres undefined)	i	i	i	i	i
CCOc1ccccc1N(CC)C(=O)c1nn(C)c2c1CSc1ccccc1-2	i	i	i	-6	i
C[N+]1(C)CCC(=C2c3ccccc3CC(=O)c3sccc32)CC1	i	i	-6.38	i	i
CCCCn1c(NC(=O)c2ccccc2)nc2ccccc21	i	i	i	-6	52
CCN1CCN(c2ccc(S(=O)(=O)N3CCCCC3)cc2NC(=O)COc2ccc(Cl)cc2)CC1	i	i	i	i	i
CN(C)CCCN(C(=O)c1ccc(S(=O)(=O)N2CCc3ccccc32)cc1)c1nc2ccc(F)cc2s1	i	111	i	i	i
O=C(NCc1ccccn1)C(F)(F)C(F)(F)C(=O)NCc1ccccn1	i	i	i	i	i
COc1ccc(C(=O)Nc2nc(-c3cccs3)cs2)cc1	i	i	i	-7	i
CC(C)=CCCC(C)CN1CCC(n2nccc2NC(=O)C2CCCC2)CC1 (centres undefined)	i	i	i	-5	i
COc1ccc(NC(=S)Nn2cnnc2)c(OC)c1	i	i	i	i	i
CCOC(=O)Cn1c(=O)oc2cc(S(=O)(=O)N3CCCC(C(=O)OCC)C3)ccc21 (centres undefined)	i	i	i	i	i
c1ccc2c(-c3cn4ccccc4n3)c[nH]c2c1	i	i	-5.47	-9	i
COc1ccccc1CNS(=O)(=O)c1ccc2c(c1)NC(=O)C(C)S2 (centres undefined)	i	i	i	i	i
COc1ccc(NC(=S)NCC(c2ccco2)N2CCCC2)cc1 (centres undefined)	i	i	i	i	i
O=C(C1COc2ccccc2O1)N1CCN(c2ccccc2Cl)CC1 (centres undefined)	i	i	i	i	i
CCN1CCN(c2c(S(=O)(=O)c3ccc(C)c(C)c3)cnc3ccc(F)cc23)CC1	i	61	i	i	i
CCn1c2ccccc2c2cc(/C=N/NC(=O)c3cc(O)cc(O)c3)ccc21	i	i	i	-6	i
CCOc1ccc(Br)cc1C(=O)N/N=C/c1c[nH]c2ccccc12	i	i	i	i	i
CCCc1c(O)nc(SCCN(CCC)CCC)[nH]c1=O	i	49	i	i	19
CCN1CC2=C(OC(N)=C(C#N)C2c2cccs2)/C(=C/c2cccs2)C1 (centres undefined)	i	i	i	i	12
Cc1ccc2sc(NNC(=O)C3=COCCO3)nc2c1C	i	i	i	i	i
c1ccc(Oc2cccc(Oc3ccccc3)n2)cc1	i	i	i	i	i
CN(Cc1cccc(F)c1)CC(O)COCc1ccccc1Cl (centres undefined)	i	i	i	-6	i
COc1ccccc1N1CCN(c2nccc(C)n2)CC1	i	i	i	i	i
OC1(c2ccc(Cl)cc2)CN(c2ccccc2)C2=[N+]1CCS2 (centres undefined)	i	75	i	i	i
Cc1ccc(NS(=O)(=O)c2ccc(C(=O)N3CC(C)OC(C)C3)cc2)cc1 (centres undefined)	i	53	i	i	i
CCOC(=O)C1=NNC(C(=O)c2ccccc2)C1c1ccc(C)cc1 (centres undefined)	i	i	i	-8	i
O=C(N/N=C/c1cccc(Cl)c1)C1CCCC1	i	i	i	i	i
